# Results: ChEMBL document CHEMBL2311521, “Design, synthesis, characterization and biological evaluation of novel pyrazole integrated benzophenones” (2013)
# Assays:
# [1] = test system: Radical scavenging activity; experiment: Antioxidant activity of the compound assessed as DPPH radical scavenging activity at 100 uM after 20 mins; type: functional
# Method in brief: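 Sample solution (0.1 mM) was mixed with an equal volume of 0.1 mM DPPH in ethanol. After 20 min at room temperature, DPPH reduction was read as absorbance at 517 nm.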
# Rattus norvegicus [2] = experiment: Antiinflammatory activity in rat assessed as inhibition of carrageenan-induced hind paw edema at 100 mg/kg, po administered 1 hr before carrageenan-challenge measured after 1 hr; type: functional
# Method in brief: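 Rats (n = 6 per group) were dosed orally, with the vehicle group given 1% w/v gum acacia at 10 ml/kg p.o. One hour after dosing, 0.1 ml of 1% w/v carrageenan was injected subplantar into the hind paw. Paw volume was measured by plethysmometer volume displacement, immersing the paw to the lateral malleolus, at 1, 3 and 6 h after carrageenan.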
# [3] = molecular target: T1, Prostaglandin G/H synthase 1 (Ovis aries) (UniProt P05979); experiment: Inhibition of ovine COX1 peroxidase activity assessed as appearance of oxidized N,N,N,N'-tetramethyl-p-phenylenediamine by colorimetric analysis relative to control; set-up: concentration or dose not given beside the values; settings: concentration not given here
# T1 sequence (whole entry): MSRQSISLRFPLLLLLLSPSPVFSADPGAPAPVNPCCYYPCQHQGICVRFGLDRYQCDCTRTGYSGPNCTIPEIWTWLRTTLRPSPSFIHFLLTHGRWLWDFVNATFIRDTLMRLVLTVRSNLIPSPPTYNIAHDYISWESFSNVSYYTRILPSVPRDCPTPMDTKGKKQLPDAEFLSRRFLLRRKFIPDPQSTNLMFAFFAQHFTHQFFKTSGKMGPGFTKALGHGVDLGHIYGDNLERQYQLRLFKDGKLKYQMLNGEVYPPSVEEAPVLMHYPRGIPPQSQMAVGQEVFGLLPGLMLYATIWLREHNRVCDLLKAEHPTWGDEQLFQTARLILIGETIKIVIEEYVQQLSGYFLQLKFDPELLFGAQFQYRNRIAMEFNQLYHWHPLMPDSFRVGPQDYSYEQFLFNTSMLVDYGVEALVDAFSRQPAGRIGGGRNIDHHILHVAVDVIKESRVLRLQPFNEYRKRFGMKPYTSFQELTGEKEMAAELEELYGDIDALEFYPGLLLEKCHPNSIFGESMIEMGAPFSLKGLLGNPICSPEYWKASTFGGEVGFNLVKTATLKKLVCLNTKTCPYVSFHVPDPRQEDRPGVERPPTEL
# Method in brief: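 Colorimetric ovine COX inhibitor screening kit: assay buffer, heme, COX-1 enzyme and sample (0.1 mM), with peroxidase activity read by absorbance at 590 nm. Percent inhibition = (1 − T/C) × 100, where C is the uninhibited well. Determinations were run in duplicate.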
# Rattus norvegicus [4] = experiment: Antiinflammatory activity in rat assessed as inhibition of carrageenan-induced hind paw edema at 100 mg/kg, po administered 1 hr before carrageenan-challenge measured after 6 hrs
# Rattus norvegicus [5] = experiment: Antiinflammatory activity in rat assessed as inhibition of carrageenan-induced hind paw edema at 100 mg/kg, po administered 1 hr before carrageenan-challenge measured after 3 hrs
# [6] = Antioxidant activity assessed as superoxide radical scavenging activity at 100 uM after 5 mins by NBT reduction assay; type: functional
# Method in brief: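 Superoxide scavenging by NBT reduction in buffer (100 mM, pH 7.4) with NBT and sample (0.1 mM). The reaction was started by adding PMS, incubated 5 min at room temperature, and read by absorbance at 560 nm.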
# [7] = Antioxidant activity assessed as hydroxyl radical scavenging activity at 100 uM after 5 mins; type: functional
Structure (SMILES),inhibition [3],Activity [1],Activity (Rattus norvegicus [2]),Activity (Rattus norvegicus [4]),Activity (Rattus norvegicus [5]),Activity [6],Activity [7]
COc1ccc2c(c1)c(CC(=O)O)c(C)n2C(=O)c1ccc(Cl)cc1 [INDOMETHACIN],–,–,0.86 mL,0.78 mL,0.95 mL,–,–
COc1cc(OC)c(-c2ccnn2C)c(O)c1C(=O)c1cccc(Cl)c1Cl,58.3%,29.6%,0.9 mL,1.29 mL,1.39 mL,–,–
COc1ccc(C(=O)c2c(OC)cc(OC)c(-c3ccnn3C)c2O)cc1,61.4%,48.9%,0.89 mL,0.99 mL,0.89 mL,–,–
COc1cc(OC)c(-c2ccnn2C)c(O)c1C(=O)c1ccc(Cl)cc1Cl,61.7%,26.1%,0.59 mL,1.62 mL,1.22 mL,–,–
COc1cc(OC)c(-c2ccnn2C)c(O)c1C(=O)c1cccc(C(F)(F)F)c1,55.8%,28%,0.93 mL,1.55 mL,1.44 mL,–,–
COc1cc(OC)c(-c2ccnn2C)c(O)c1C(=O)c1cc(Cl)ccc1Cl,52.4%,31.2%,1.01 mL,1.11 mL,1.1 mL,–,–
COc1cc(OC)c(-c2ccnn2C)c(O)c1C(=O)c1ccc(F)cc1F,55.8%,43.6%,1.12 mL,1.17 mL,1.05 mL,–,–
O=C1O[C@H]([C@@H](O)CO)C(O)=C1O,–,81.5%,–,–,–,78.3%,52%

# Further lines, with some results ahead:
inhibition [3],Structure (SMILES),Activity [1],Activity (Rattus norvegicus [2]),Activity (Rattus norvegicus [4]),Activity (Rattus norvegicus [5]),Activity [6],Activity [7]
61.7%,COc1cc(OC)c(-c2ccnn2C)c(O)c1C(=O)c1cccc(F)c1,34.5%,0.92 mL,1.63 mL,1.2 mL,–,–
58.3%,COc1cc(OC)c(-c2ccnn2C)c(O)c1C(=O)c1ccccc1F,31.5%,1.1 mL,0.96 mL,1.06 mL,–,–
57.5%,COc1cc(OC)c(-c2ccnn2C)c(O)c1C(=O)c1ccccc1,36.2%,0.81 mL,1.22 mL,1.11 mL,–,–
59.1%,COc1cc(OC)c(-c2ccnn2C)c(O)c1C(=O)c1cccc(Br)c1,40.2%,0.92 mL,0.91 mL,1 mL,–,–
